pIC50: −log10 of the molar value.
Tests used:
[1] = test system: HepG2; assay: Antiproliferative activity against human HepG2 cells after 48 hrs by MTT assay; format: functional, cell-based; conditions: HepG2, 48 h
How it was run: (§1)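 Cells seeded at 2000/well, cultured 24 h, then exposed to compounds 48 h. MTT (10 mg/mL stock, 10 µL/well) added for 2.5 h at 37 °C; supernatant removed, DMSO added 15–20 min, absorbance read at 570 nm. IC50 reported as mean of three independent experiments.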

[2] = test system: NCI-H460; assay: Antiproliferative activity against human NCI-H460 cells after 48 hrs by MTT assay; format: functional, cell-based; conditions: NCI-H460, 48 h; how it was run: as §1
[3] = test system: HeLa; assay: Antiproliferative activity against human HeLa cells after 48 hrs by MTT assay; format: functional, cell-based; how it was run: as §1
[4] = test system: PC-3; assay: Antiproliferative activity against human PC3 cells after 48 hrs by MTT assay; format: functional, cell-based; conditions: PC-3, 48 h; how it was run: as §1
[5] = test system: NCI-H460; assay: Induction of apoptosis in human NCI-H460 cells at 2.5 uM after 48 hrs using annexin V-FITC and propidium iodine staining by flow cytometric analysis (reference value: 3.82%); format: functional
[6] = test system: NCI-H460; assay: Induction of apoptosis in human NCI-H460 cells at 10 uM after 48 hrs using annexin V-FITC and propidium iodine staining by flow cytometric analysis (reference value: 3.82%); format: functional

Row | SMILES | pIC50 [1] | pIC50 [2] | pIC50 [3] | pIC50 [4] | Activity [5] [%] | Activity [6] [%]
1 | CC(=O)Nc1ccc2oc(C(=O)c3ccccc3)c(C)c2c1 | < 4.40 | < 4.40 | < 4.40 | < 4.40 | – | –
2 | CCOC(=O)c1oc2ccc(NS(=O)(=O)c3ccc(F)cc3)cc2c1C | 5.25 | 5.05 | 4.91 | 4.80 | – | –
3 | CCOC(=O)c1oc2ccc(S(=O)(=O)Nc3ccc(F)cc3)cc2c1C | 5.12 | 5.38 | 5.03 | 5.07 | 33.88 | 41.09

More lines, main results first:

Row | pIC50 [1] | pIC50 [2] | pIC50 [3] | pIC50 [4] | SMILES | Activity [5] [%] | Activity [6] [%]
4 | 4.51 | 4.81 | 4.73 | 4.87 | Cc1c(C(=O)c2ccccc2)oc2ccc(NC(=O)c3ccc(F)cc3)cc12 | – | –
5 | 4.62 | 4.46 | 4.97 | 4.42 | Cc1c(C(=O)c2ccccc2)oc2ccc(NS(=O)(=O)c3ccc(F)cc3)cc12 | – | –
6 | 4.49 | 4.65 | 4.81 | 4.66 | Cc1c(C(=O)c2ccccc2)oc2ccc(S(=O)(=O)Nc3ccc(F)cc3)cc12 | – | –
